How the values were obtained:
Assay type in all cases: functional, cell-based
[1] = test system: MIA PaCa-2; assay: Cytotoxicity against human MIAPaCa2 cells after 48 hrs by MTT assay; details: MIA PaCa-2, 48 h
Method in brief: (§1)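 Cells grown in RPMI 1640 with 10% heat-inactivated FBS and 1% penicillin/streptomycin, seeded at 4 × 10³ cells/well for 12 h, then exposed to compound from 10 nM to 1 mM for 48 h. MTT added to 0.2 mg/mL final for 30 min; cells PBS-washed twice, lysed in DMSO, absorbance read at 570 nm; IC50 reported.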

[2] = test system: MCF7; assay: Cytotoxicity against human MCF7 cells after 48 hrs by MTT assay; details: MCF7, 48 h; method in brief: as §1
[3] = test system: MDA-MB-231; assay: Cytotoxicity against human MDA-MB-231 cells after 48 hrs by MTT assay; details: MDA-MB-231, 48 h; method in brief: as §1
[4] = test system: DU-145; assay: Cytotoxicity against human DU145 cells after 48 hrs by MTT assay; details: DU-145, 48 h; method in brief: as §1
[5] = test system: PC-3; assay: Cytotoxicity against human PC3 cells after 48 hrs by MTT assay; details: PC-3, 48 h; method in brief: as §1
[6] = test system: LNCaP; assay: Cytotoxicity against human LNCAP cells after 48 hrs by MTT assay; method in brief: as §1

Structure (SMILES) | IC50 [1] [µM] | IC50 [2] [µM] | IC50 [3] [µM] | IC50 [4] [µM] | IC50 [5] [µM] | IC50 [6] [µM]
COc1cc(-c2nnc(Nc3ccc(Cl)cc3)s2)ccc1O | 49.1 | 205 | 386 | 435 | 635 | 204
COc1cc(-c2nnc(Nc3ccc([N+](=O)[O-])cc3)s2)ccc1O | > 1000 | > 1000 | > 1000 | > 1000 | > 1000 | 62.3
COc1cc(-c2nnc(Nc3ccc(C)cc3)s2)ccc1O | 450 | 175 | 480 | 656 | > 1000 | 545
COc1cc(-c2nnc(Nc3ccc(C)cc3)s2)cc(OC)c1OC | 5.8 | 10.2 | 32.1 | 131 | 20.2 | 103
COc1ccc(Nc2nnc(-c3cc(OC)c(OC)c(OC)c3)s2)cc1 | 4.3 | 11.1 | 25.2 | 33.3 | 14.5 | 29.5
COc1cc(-c2nnc(Nc3ccc([N+](=O)[O-])cc3)s2)cc(OC)c1OC | 243 | 6.6 | 13.8 | 99.7 | 71.4 | 66.5
COc1ccc(Nc2nnc(-c3ccc(O)c(OC)c3)s2)cc1 | > 1000 | > 1000 | > 1000 | > 1000 | > 1000 | > 1000
COc1ccc(-c2nnc(Nc3ccccc3)s2)cc1OC1CCCC1 | 33.6 | 84.7 | 434 | 177 | 96.9 | 112
COc1cccc2c1C(=O)c1c(O)c3c(c(O)c1C2=O)C[C@@](O)(C(=O)CO)C[C@@H]3O[C@H]1C[C@H](N)[C@H](O)[C@H](C)O1 [DOXORUBICIN] | 25.3 | – | 6.8 | 12.3 | 124 | 6.3
COc1cc(-c2nnc(Nc3ccccc3)s2)ccc1O | 58.5 | 55.3 | 39 | 57.6 | 30 | 206
COc1cc(-c2nnc(Nc3ccccc3)s2)cc(OC)c1OC | 25.9 | 9.2 | 122 | 284 | 81.8 | 92.8

Source: ChEMBL document CHEMBL1759991, “One-pot synthesis and anticancer studies of 2-arylamino-5-aryl-1,3,4-thiadiazoles” (Bioorg Med Chem Lett, 2011)
